Tested on: not listed separately
Assay: Oxygen radical absorption capacity
Conditions: TEAC units; X = EO or compound
Method in brief: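 Peroxyl radical (ROO) scavenging by the oils and individual components, following a published ORAC method, in triplicate. Data are mean ± SD, with significance by ANOVA/Tukey's HSD (p < 0.05).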

| Compound | ORAC |
| --- | --- |
| CC12CCC(CC1)C(C)(C)O2 [1,8-Cineole] | N/D (Activity lower than 0.05 units at a maximum assay concentration of 100 mM) |
| CC1(C)C2CCC1(C)C(O)C2 (stereo not shown) [Borneol] | N/D (Activity lower than 0.05 units at a maximum assay concentration of 100 mM) |
| C=C1C2CCC(C2)C1(C)C (stereo not shown) [Camphene] | N/D (Activity lower than 0.05 units at a maximum assay concentration of 100 mM) |
| Cc1ccc(C(C)C)cc1O [Carvacrol] | 2.8 ± 0.1 μmol TE/μL X |
| C=CC(=C)CCC=C(C)C [Myrcene] | N/D (Activity lower than 0.05 units at a maximum assay concentration of 100 mM) |
| CC(C)C12CCC(C)(O)C1C2 (stereo not shown) [Sabinene hydrate] | 0.3 ± 0.0 μmol TE/μL X |
| CC1=CCC(O)(C(C)C)CC1 (stereo not shown) [Terpinen-4-ol] | 2.2 ± 0.1 μmol TE/μL X |
| CC(=O)OC1CC2CCC1(C)C2(C)C (stereo not shown) [bornyl acetate] | N/D (Activity lower than 0.05 units at a maximum assay concentration of 100 mM) |

Tested on: not listed separately
Assay: ABTS radical cation bleaching assay
Conditions: TEAC units; X = EO or compound
Method in brief: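 ABTS radical cation (ABTS•+) bleaching by essential oils and their individual components, run in triplicate by a published method. Results are given as mean ± SD, compared by ANOVA with Tukey's HSD (p < 0.05).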

| Compound | ABTS |
| --- | --- |
| CC12CCC(CC1)C(C)(C)O2 [1,8-Cineole] | 0.2 ± 0.0 μmol TE/mL X |
| CC1(C)C2CCC1(C)C(O)C2 (stereo not shown) [Borneol] | N/D (Activity lower than 0.05 units at a maximum assay concentration of 100 mM) |
| C=C1C2CCC(C2)C1(C)C (stereo not shown) [Camphene] | 0.8 ± 0.0 μmol TE/mL X |
| Cc1ccc(C(C)C)cc1O [Carvacrol] | 7804.4 ± 268.1 μmol TE/mL X |
| C=CC(=C)CCC=C(C)C [Myrcene] | N/D (Activity lower than 0.05 units at a maximum assay concentration of 100 mM) |
| CC(C)C12CCC(C)(O)C1C2 (stereo not shown) [Sabinene hydrate] | 3.2 ± 0.2 μmol TE/mL X |
| CC1=CCC(O)(C(C)C)CC1 (stereo not shown) [Terpinen-4-ol] | 1.8 ± 0.1 μmol TE/mL X |
| CC(=O)OC1CC2CCC1(C)C2(C)C (stereo not shown) [bornyl acetate] | N/D (Activity lower than 0.05 units at a maximum assay concentration of 100 mM) |

Tested on: not listed separately
Assay: DPPH radical scavenging capacity
Conditions: TEAC units; X = EO or compound
Method in brief: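 DPPH radical scavenging by essential oils and individual components, by a published method, in triplicate. Values are expressed as μmol TE/mL EO and given as mean ± SD, with ANOVA/Tukey's HSD at p < 0.05.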

| Compound | DPPH |
| --- | --- |
| CC12CCC(CC1)C(C)(C)O2 [1,8-Cineole] | N/D (Activity lower than 0.05 units at a maximum assay concentration of 100 mM) |
| CC1(C)C2CCC1(C)C(O)C2 (stereo not shown) [Borneol] | N/D (Activity lower than 0.05 units at a maximum assay concentration of 100 mM) |
| C=C1C2CCC(C2)C1(C)C (stereo not shown) [Camphene] | N/D (Activity lower than 0.05 units at a maximum assay concentration of 100 mM) |
| Cc1ccc(C(C)C)cc1O [Carvacrol] | 34.9 ± 2.5 μmol TE/mL X |
| C=CC(=C)CCC=C(C)C [Myrcene] | N/D (Activity lower than 0.05 units at a maximum assay concentration of 100 mM) |
| CC(C)C12CCC(C)(O)C1C2 (stereo not shown) [Sabinene hydrate] | N/D (Activity lower than 0.05 units at a maximum assay concentration of 100 mM) |
| CC1=CCC(O)(C(C)C)CC1 (stereo not shown) [Terpinen-4-ol] | 0.3 ± 0.0 μmol TE/mL X |
| CC(=O)OC1CC2CCC1(C)C2(C)C (stereo not shown) [bornyl acetate] | N/D (Activity lower than 0.05 units at a maximum assay concentration of 100 mM) |

Tested on: not listed separately
Assay: Chelating power
Conditions: EDTAE units; X = EO or compound
Method in brief: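 Ferrous ion chelation by essential oils and their major components, by a published method, in triplicate. Results are expressed as EDTA equivalents per volume of EO, mean ± SD, with ANOVA/Tukey's HSD (p < 0.05).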

| Compound | ChP |
| --- | --- |
| CC12CCC(CC1)C(C)(C)O2 [1,8-Cineole] | 6.7 ± 0.4 μmol EDTAE/mL X |
| CC1(C)C2CCC1(C)C(O)C2 (stereo not shown) [Borneol] | N/D (Activity lower than 0.05 units at a maximum assay concentration of 100 mM) |
| C=C1C2CCC(C2)C1(C)C (stereo not shown) [Camphene] | 9.9 ± 0.7 μmol EDTAE/mL X |
| Cc1ccc(C(C)C)cc1O [Carvacrol] | N/D (Activity lower than 0.05 units at a maximum assay concentration of 100 mM) |
| C=CC(=C)CCC=C(C)C [Myrcene] | 14.4 ± 1.0 μmol EDTAE/mL X |
| CC(C)C12CCC(C)(O)C1C2 (stereo not shown) [Sabinene hydrate] | 44.9 ± 3.7 μmol EDTAE/mL X |
| CC1=CCC(O)(C(C)C)CC1 (stereo not shown) [Terpinen-4-ol] | 10.3 ± 0.7 μmol EDTAE/mL X |
| CC(=O)OC1CC2CCC1(C)C2(C)C (stereo not shown) [bornyl acetate] | 0.1 ± 0.0 μmol EDTAE/mL X |

Tested on: not listed separately
Assay: Reducing power
Conditions: AAE units; X = EO or compound
Method in brief: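 Reduction of potassium ferricyanide by the oils and individual components, by a published method, in triplicate. Results are reported as ascorbic acid equivalents per volume of EO, mean ± SD, with ANOVA/Tukey's HSD (p < 0.05).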

| Compound | RdP |
| --- | --- |
| CC12CCC(CC1)C(C)(C)O2 [1,8-Cineole] | N/D (Activity lower than 0.05 units at a maximum assay concentration of 100 mM) |
| CC1(C)C2CCC1(C)C(O)C2 (stereo not shown) [Borneol] | N/D (Activity lower than 0.05 units at a maximum assay concentration of 100 mM) |
| C=C1C2CCC(C2)C1(C)C (stereo not shown) [Camphene] | 3238.9 ± 157.4 μmol AAE/L X |
| Cc1ccc(C(C)C)cc1O [Carvacrol] | 3239.6 ± 143.0 μmol AAE/L X |
| C=CC(=C)CCC=C(C)C [Myrcene] | N/D (Activity lower than 0.05 units at a maximum assay concentration of 100 mM) |
| CC(C)C12CCC(C)(O)C1C2 (stereo not shown) [Sabinene hydrate] | N/D (Activity lower than 0.05 units at a maximum assay concentration of 100 mM) |
| CC1=CCC(O)(C(C)C)CC1 (stereo not shown) [Terpinen-4-ol] | N/D (Activity lower than 0.05 units at a maximum assay concentration of 100 mM) |
| CC(=O)OC1CC2CCC1(C)C2(C)C (stereo not shown) [bornyl acetate] | N/D (Activity lower than 0.05 units at a maximum assay concentration of 100 mM) |

Tested on: not listed separately
Assay: Thiobarbituric acid reactive substances
Conditions: BHTE units; X = EO or compound
Method in brief: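 TBARS formation by oxidation measured in soybean lecithin homogenate as lipid-rich medium, by a published method, in triplicate. Values are expressed as μmol BHTE/mL EO, mean ± SD, with ANOVA/Tukey's HSD (p < 0.05).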

| Compound | TBARS |
| --- | --- |
| CC12CCC(CC1)C(C)(C)O2 [1,8-Cineole] | N/D (Activity lower than 0.05 units at a maximum assay concentration of 100 mM) |
| CC1(C)C2CCC1(C)C(O)C2 (stereo not shown) [Borneol] | N/D (Activity lower than 0.05 units at a maximum assay concentration of 100 mM) |
| C=C1C2CCC(C2)C1(C)C (stereo not shown) [Camphene] | N/D (Activity lower than 0.05 units at a maximum assay concentration of 100 mM) |
| Cc1ccc(C(C)C)cc1O [Carvacrol] | 600.7 ± 102.2 μmol BHTE/mL X |
| C=CC(=C)CCC=C(C)C [Myrcene] | N/D (Activity lower than 0.05 units at a maximum assay concentration of 100 mM) |
| CC(C)C12CCC(C)(O)C1C2 (stereo not shown) [Sabinene hydrate] | 97.2 ± 4.2 μmol BHTE/mL X |
| CC1=CCC(O)(C(C)C)CC1 (stereo not shown) [Terpinen-4-ol] | 50.2 ± 10.6 μmol BHTE/mL X |
| CC(=O)OC1CC2CCC1(C)C2(C)C (stereo not shown) [bornyl acetate] | N/D (Activity lower than 0.05 units at a maximum assay concentration of 100 mM) |

Target: T1, lipoxygenase (LOX) (linoleate:oxygen oxidoreductase, EC 1.13.11.12) (Glycine max, UniProt P08170)
T1 sequence (P08170 1-839): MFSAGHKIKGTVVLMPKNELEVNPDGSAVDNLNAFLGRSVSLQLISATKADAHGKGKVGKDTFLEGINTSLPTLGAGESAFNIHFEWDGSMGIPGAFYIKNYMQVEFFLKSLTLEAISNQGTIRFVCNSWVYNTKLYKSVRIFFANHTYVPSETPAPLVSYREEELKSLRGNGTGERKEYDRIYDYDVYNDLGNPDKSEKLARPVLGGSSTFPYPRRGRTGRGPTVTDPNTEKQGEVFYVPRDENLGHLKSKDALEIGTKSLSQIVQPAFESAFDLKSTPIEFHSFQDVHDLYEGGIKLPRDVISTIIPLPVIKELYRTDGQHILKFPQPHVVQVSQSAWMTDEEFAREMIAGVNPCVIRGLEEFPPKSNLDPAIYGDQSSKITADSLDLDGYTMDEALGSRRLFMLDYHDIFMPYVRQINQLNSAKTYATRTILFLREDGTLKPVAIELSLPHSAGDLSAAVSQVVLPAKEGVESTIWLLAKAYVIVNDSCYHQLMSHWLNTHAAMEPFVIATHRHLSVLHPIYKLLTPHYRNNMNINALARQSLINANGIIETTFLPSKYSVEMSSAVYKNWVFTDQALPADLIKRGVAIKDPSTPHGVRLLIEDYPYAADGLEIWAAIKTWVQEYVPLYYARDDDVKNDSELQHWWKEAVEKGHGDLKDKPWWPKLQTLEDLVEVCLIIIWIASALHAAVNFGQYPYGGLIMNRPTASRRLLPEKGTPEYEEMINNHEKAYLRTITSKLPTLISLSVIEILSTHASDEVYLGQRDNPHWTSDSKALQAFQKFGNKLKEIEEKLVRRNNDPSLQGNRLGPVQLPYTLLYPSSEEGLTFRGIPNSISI
Assay: Lipoxygenase
Format: biochemical, Glycine max (soybean)
Conditions: soybean LOX, linoleic acid substrate, 25 °C; mean ± SD

| Compound | LOX inhibitory activity, IC50 of main commercially available compounds |
| --- | --- |
| CC(=O)OC1CC2CCC1(C)C2(C)C (stereo not shown) [bornyl acetate] | 75 ± 3 μL (Compound)/L |

Reference: article PMC9322249 (Journal of Food and Drug Analysis, 2017)
